CXCR6 block – CXCR6 receptor inhibitors, primary screen, cell-based, beta-arrestin, luminescence, CHO-K1 PathHunter, 1536-well. AID 602244, 2012. actives 0.36% (n = 360,000). inhibition, % at 20 µM; in the data active means inhibition above about 34%, passing the limit was not always enough;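 further: antagonist mode with CXCL16 agonist at 10 nM final; 0% = 10 nM CXCL16 with DMSO and 100% = unstimulated wells without agonist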
Target sequence (O00574 whole entry, looked up): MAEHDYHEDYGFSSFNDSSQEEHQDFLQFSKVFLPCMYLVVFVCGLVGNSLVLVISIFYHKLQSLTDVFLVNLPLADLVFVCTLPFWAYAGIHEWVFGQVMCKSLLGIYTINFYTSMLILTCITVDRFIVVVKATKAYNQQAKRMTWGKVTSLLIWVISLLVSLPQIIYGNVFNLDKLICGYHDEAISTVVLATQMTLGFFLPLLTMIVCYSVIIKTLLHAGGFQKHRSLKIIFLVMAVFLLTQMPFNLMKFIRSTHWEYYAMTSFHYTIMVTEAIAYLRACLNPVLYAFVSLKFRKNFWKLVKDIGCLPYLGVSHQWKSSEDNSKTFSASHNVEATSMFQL
APJ agonist – agonists of human apelin receptor APJ, primary screen, CHO-K1 cells, PathHunter beta-arrestin, luminescence. 0% DMSO wells, 100% apelin. activation, % at 20 µM. actives 0.11% (n = 330,000);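 active means activation more than six SD over the plate average, tested at 20 µM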;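 further: 0% = DMSO alone and 100% = apelin-13 at 10 nM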
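Assay system: engineered CHO-K1 APJ arrestin reporter cells; Amount: 1000 CHO-K1 reporter cells seeded per well; Dosing: one dose, 20 µM compound, 1% DMSO; Times: compound stimulation 90 min at 25 °C, detection 60 min; Measured by: luminescent beta-gal fragment complementation, chemiluminescent substrate; Read-out: APJ–arrestin association signal; Controls: DMSO vs Apelin-13 10 nM.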
APOBEC3A inh – APOBEC3A ssDNA deaminase inhibitors, primary screen, selectivity assay for APOBEC3G inhibitor project, biochemical, FAM/TAMRA oligo cleavage fluorescence; actives 0.41% (n = 330,000); recombinant A3A, FAM/TAMRA ssDNA deamination fluorescence; DNA dC->dU-editing enzyme APOBEC-3A (Homo sapiens), P31941; inhibition, % at 20 µM; AID 493011, 2011;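 active means at least 40% inhibition at 20 µM here, with at most 30% in a related deaminase screen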;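 further: plate controls were A3A with DMSO for no effect and wells lacking A3A enzyme for full effect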
Target sequence (P31941 whole entry, looked up): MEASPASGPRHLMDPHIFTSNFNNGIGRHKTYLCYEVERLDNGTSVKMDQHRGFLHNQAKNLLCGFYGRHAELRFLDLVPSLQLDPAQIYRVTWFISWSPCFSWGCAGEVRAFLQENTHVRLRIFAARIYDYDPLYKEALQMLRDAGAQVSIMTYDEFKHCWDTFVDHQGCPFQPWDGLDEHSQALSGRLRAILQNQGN
A3G deaminase – APOBEC3G DNA deaminase inhibitors, primary screen, biochemical, fluorescence, single-stranded DNA substrate, uHTS; actives 0.28% (n = 330,000); recombinant A3G, ssDNA deamination FAM/TAMRA fluorescence; DNA dC->dU-editing enzyme APOBEC-3G (Homo sapiens), Q9HC16; AID 493012, 2011; inhibition, % at 20 µM;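 active means inhibition of at least 40% at 20 µM, with no more than 30% in the related APOBEC3A deaminase screen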;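 further: plate controls were DMSO wells with A3G for no effect and wells lacking A3G enzyme for full effect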
APJ antagonist – antagonists of human apelin receptor APJ, primary screen, CHO-K1 cells, beta-arrestin complementation, luminescence | P35414 | actives 0.32% (n = 330,000) | AID 2521, 2010 | inhibition, % at 20 µM;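 active means inhibition above about 40% at 20 µM, limit read from the data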;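 further: cells challenged with 10 nM apelin-13 agonist together with compound; plate controls were apelin-13 plus DMSO wells for no effect and DMSO wells lacking apelin-13 for full effect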
CCR6 antag – CCR6 receptor antagonists, primary screen, cell-based, CHO-K1, luminescence, beta-arrestin, uHTS. C-C chemokine receptor type 6 (Homo sapiens), P51684. CHO-K1 CCR6 PathHunter beta-arrestin, CCL20-stimulated. inhibition, % at 20 µM. actives 0.49% (n = 340,000). AID 493098, 2011;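 active means compounds whose inhibition of the agonist-driven luminescence signal at 20 µM reaches about 50%, limit read from the data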;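 further: cells stimulated with CCL20 at 14 nM final; plate controls were DMSO with CCL20 for no effect and DMSO without agonist for full effect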
The depositor's hits bear a star; nt = not tested or not shown. The list is not random: actives were taken first. Their share in the collection is about 1.4%.

SMILES	CXCR6 block	APJ agonist	APOBEC3A inh	A3G deaminase	APJ antagonist	CCR6 antag
O=C1Nc2ccc(F)cc2C12Nc1ccccc1-c1nnc(SCc3ccccc3)nc1O2 (stereo unspecified)	5	-12	0	2	32	30
O=C1NC[C@H](c2ccccc2)OC(=O)[C@H](Cc2ccc(F)cc2)CC/C=C/C[C@H]1CC(=O)N(CCO)Cc1ccccc1	48*	nt	2	-5	nt	33
CCOC(=O)c1c(SCCN2CCCC2)n(-c2ccccc2)c(=S)n(-c2ccccc2)c1=O	88*	nt	nt	nt	nt	105*
CC(C)n1nnnc1SCC(=O)NC1CCCC1	0	-3	-3	4	2	10
CCC(C)[C@@H](NC(=O)OC(C)(C)C)c1nnc(S(=O)(=O)Cc2cccc(C)c2)o1 (stereo partly specified)	53*	nt	nt	nt	nt	38
CCOc1ccc(NCC(=O)c2ccc(C)cc2)cc1	51*	-2	-2	-3	6	68*
C=C(CN(C)C)C(=O)c1cc(OC)c(OC)cc1OC	38*	nt	nt	nt	nt	63*
CC1=C(C(=O)N(C(C)C)C(C)C)CC(CC(=O)NC2CCCC2)C(=O)N1CCC1=CCCCC1 (stereo unspecified)	-3	nt	nt	nt	nt	nt
O=C(Oc1c(Cl)cc(Cl)c2cccnc12)c1cccc([N+](=O)[O-])c1	38	-5	1	0	18	68*
O=C(NNc1c2ccccc2nc2ccccc12)c1cccc(O)c1	24	-1	10	-6	27	60*
Cc1ccc(Nc2c(-c3ccccn3)nc3cc(C)ccn23)cc1	40*	-4	1	-7	39	57*
O=C(NCc1nc2ccccc2[nH]1)C1=C[C@H](c2coc3ccccc3c2=O)C[C@H](OCCCCO)O1	-1	10	-1	5	-16	-1
CC(Sc1ccc(Br)cc1)C(N)=O (stereo unspecified)	2	5	102*	0	-33	-10
COc1cccc(/C=N/Nc2nc(Nc3ccc([N+](=O)[O-])cc3)nc(N3CCCC3)n2)c1O	45*	0	0	-5	-9	69*
CCOC(=O)CSC1=NC(=O)/C(=C/c2ccc(OC)cc2)S1	39	5	-3	-4	-1	54*
CCC(=O)Nc1ccc2c(c1)Cc1cc([N+](=O)[O-])ccc1-2	-2	nt	nt	nt	nt	4
C=CC(=O)N1C/C(=C/c2ccc(Cl)cc2)C(=O)/C(=C\c2ccc(Cl)cc2)C1	50*	nt	nt	nt	nt	62*
COc1cc(CC(=O)OCC(=O)c2ccc[nH]2)cc(OC)c1OC	2	-2	3	0	1	7
S=c1[nH]nc(COc2ccccc2)n1/N=C/c1ccc(Br)cc1	9	-4	-6	-1	14	5
COC1=C/C(=C/c2c(O)c(C#N)c3ccccn23)C=CC1=O	32	-4	5	-1	33	56*
Cc1ccc(-n2ncc3c(N4CCCC4)ncnc32)c(C)c1	0	-2	1	0	4	-1
CC(C)(C)C(=O)NC(=S)NNC(=O)C(c1ccccc1)c1ccccc1	72*	-5	2	-4	23	79*
C[C@H](NC(=O)COc1ccccc1)C(=O)OCC(=O)c1cc2ccccc2o1	48*	nt	nt	nt	nt	76*
COc1ccccc1Nc1n[nH]c(=S)s1	4	-2	-1	57*	-33	5
NS(=O)(=O)Cc1noc2ccccc12	4	-2	-2	-7	8	21
SMILES	CXCR6 block	APJ agonist	APOBEC3A inh	A3G deaminase	APJ antagonist	CCR6 antag
CCOC(=O)c1ccc2c(c1)n(CC)c(/C=C/Nc1ccccc1)[n+]2CC	-5	-7	32	8	-4	10
O=C(OCn1ncc(Br)c(Br)c1=O)c1ccc(F)cc1	47*	-1	0	-1	21	44
O=C(O)c1ccc(/C=N/N2CCN(c3ccccc3)CC2)cc1	-8	-3	-2	-3	-4	7
Cc1ccc(S(=O)(=O)/N=C2/C=C(Sc3ncn[nH]3)C(=O)c3ccccc32)cc1	81*	nt	nt	nt	nt	92*
O=C(O)c1ccccc1NS(=O)(=O)c1ccc(NN=Cc2ccc(F)cc2)c([N+](=O)[O-])c1	22	-5	-1	-3	23	28
CC1=NN(c2ccccc2)C(=O)/C1=C\C=C\c1ccccc1	12	-3	-2	-8	3	19
N#Cc1nccnc1S(=O)(=O)c1cccs1	nt	-3	-5	8	56*	23
COc1ccc(CNC(=O)c2cccnc2)cc1	3	2	-2	-6	0	-4
O=c1ccc(N=Nc2ccccc2)ccc1O	29	nt	nt	nt	nt	66*
Cc1cccc(NC(=O)CN2C(=O)N/C(=C/c3ccc(C)o3)C2=O)c1	-5	nt	nt	nt	nt	17
CC(C)c1ccc(S(=O)(=O)/N=C2/C=C(Sc3ncn[nH]3)C(=O)c3ccccc32)cc1	9	nt	nt	nt	nt	7
CN(C)c1nc(=NCc2cccs2)ss1	92*	nt	nt	nt	nt	111*
Cc1cc(/C=C(/C#N)c2nc3ccccc3[nH]2)c(C)n1-c1ccccc1C(=O)O	4	-2	29	13	19	2
CC(=O)Nc1cc(-c2cccc(C(=O)NCCN(C)C)c2)cn2c(-c3ccc(C(C)=O)cc3)cnc12	-3	nt	nt	nt	nt	nt
Cc1cccc(C)c1NC(=S)NNc1ncc(C(F)(F)F)cc1Cl	16	-5	-4	-13	29	29
COc1ccc(CC(=O)Nc2cccc(-c3nnc(-c4cccc(C)c4)o3)c2)cc1OC	-8	24*	5	-2	-22	0
COc1ccc([N+](=O)[O-])c(S(=O)(=O)c2ccccc2)n1	59*	-6	-2	-3	34	65*
Cc1ccc(-c2cc(-c3ccc(Cl)cc3)c(C#N)c(N)n2)o1	8	-4	-1	-9	-19	86*
COc1cccc(S(=O)(=O)N(C)C[C@@H]2Oc3ncc(C#CCN(C)C)cc3C(=O)N([C@H](C)CO)C[C@H]2C)c1	1	nt	nt	nt	nt	nt
O=C1C(SCCO)=C(SCCO)C(=O)c2ccccc21	103*	19	-7	73*	24	108*
O=C(CCc1nnc(C2(c3ccc(Cl)cc3)CCC2)o1)NCCCn1cccn1	-1	-4	1	-4	-2	15
